Experimental data as given in BindingDB's records for doi:10.1021/jm9504767 (Freie Universität Berlin, 1996).

These molecules were tested against Histamine H3 receptor (Rattus norvegicus, UniProt Q9QYN8) (assay: In vitro antagonistic activity tested against Histamine H3 receptor on synaptosomes from rat cerebral cortex).
Summary of the method: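 Preloaded 30 min with L-[3H]histidine (0.4 µM) at 37 °C in modified Krebs-Ringer. Washed, resuspended in 2 mM K+ medium, then depolarized 2 min with 2 or 30 mM K+ (final). […] Stopped by rapid centrifugation; liquid scintillation. Ki by Cheng-Prusoff; mean ± SEM, ≥3 determinations.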

Histamine H3 receptor, sequence (Q9QYN8 whole entry): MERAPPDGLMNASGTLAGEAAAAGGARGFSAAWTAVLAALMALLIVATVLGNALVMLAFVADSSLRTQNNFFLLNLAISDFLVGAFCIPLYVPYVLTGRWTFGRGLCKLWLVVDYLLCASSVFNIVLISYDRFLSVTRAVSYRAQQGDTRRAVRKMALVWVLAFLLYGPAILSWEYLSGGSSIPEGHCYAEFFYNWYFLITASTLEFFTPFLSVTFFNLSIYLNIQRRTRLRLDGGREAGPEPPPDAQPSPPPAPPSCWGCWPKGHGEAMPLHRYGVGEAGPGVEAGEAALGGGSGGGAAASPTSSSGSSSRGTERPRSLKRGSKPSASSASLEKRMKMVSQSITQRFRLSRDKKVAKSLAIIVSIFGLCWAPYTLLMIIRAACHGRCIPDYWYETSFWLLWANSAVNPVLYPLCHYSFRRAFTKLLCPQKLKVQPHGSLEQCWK

SMILES | Ki [nM]
O=C(CCc1ccc(I)cc1)OCCCc1cnc[nH]1 [3-(4-Iodo-phenyl)-propionic acid 3-(1H-imidazol-4-yl)-propyl ester] | 50
COc1ccc(CCC(=O)OCCCc2cnc[nH]2)cc1I [3-(3-Iodo-4-methoxy-phenyl)-propionic acid 3-(1H-imidazol-4-yl)-propyl ester] | 251
Nc1c(I)cc(C(=O)OCCCc2cnc[nH]2)cc1I [4-Amino-3,5-diiodo-benzoic acid 3-(1H-imidazol-4-yl)-propyl ester] | 158
Ic1ccc(CCCOCCCc2cnc[nH]2)cc1 [4-{3-[3-(4-Iodo-phenyl)-propoxy]-propyl}-1H-imidazole] | 31.6
Cc1ccc(C(=O)OCCCc2cnc[nH]2)cc1I [3-Iodo-4-methyl-benzoic acid 3-(1H-imidazol-4-yl)-propyl ester] | 31.6

Results, then the molecule that gave them:

Ki [nM] | SMILES
12.6 | Brc1ccc(COCCCc2cnc[nH]2)cc1 [4-[3-(4-Bromo-benzyloxy)-propyl]-1H-imidazole]
16 | Ic1cccc(OCCCc2cnc[nH]2)c1 [4-[3-(3-Iodo-phenoxy)-propyl]-1H-imidazole]
19.9 | Ic1ccc(OCCCc2cnc[nH]2)cc1 [4-[3-(4-Iodo-phenoxy)-propyl]-1H-imidazole]
6.31 | Ic1cccc(COCCCc2cnc[nH]2)c1 [4-[3-(3-Iodo-benzyloxy)-propyl]-1H-imidazole]
